This is an account of results in ChEMBL document CHEMBL1121642, “Synthesis and antiherpetic activity of some 4-[(aryloxy)alkyl]pyrazoles” (1981).

Experiment [1] has as its system Human alphaherpesvirus 2. As to the kind of experiment: Tested in vitro for minimum inhibitory activity against Herpes simplex virus type -2 (HSV-2); Inactive. Format: functional, organism-based.
Experiment [2] concerns Human alphaherpesvirus 2. In words: Tested in vitro for minimum inhibitory activity against Herpes simplex virus type -2 (HSV-2). Type of experiment: functional.
The species named for experiment [3] is Mus musculus. As to the kind of experiment: Effect on the survival rate of mice infected intravaginally with Herpes simplex virus type -2 (HSV-2) at 10% dosage twice in a day. Type of experiment: functional. Put shortly: (§1)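 Mice infected intravaginally with a tampon (dental pellet) saturated with HSV suspension. Aqueous drug solution given intravaginally b.i.d. on cotton tampons, starting 4 h postinfection. Each tampon stayed in 24 h, was re-moistened with 0.02 mL drug 6 h after insertion, and was replaced daily. Deaths were recorded daily to 14 days. Read-out: % survival and average survival time, with survivors scored >14 days.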

The species named for experiment [4] is Mus musculus. As to the kind of experiment: Effect on the survival rate of mice infected intravaginally with Herpes simplex virus type -2 (HSV-2) at 5% dosage twice in a day. Type of experiment: functional. In a few lines: as §1

Each structure is given as a SMILES string. Values after ≈ are worked out from the molar mass of the structure shown. Active and inactive are the calls of the source. The calls are words filed in the database; no cut-off is given here.

Consider `CCc1n[nH]c(CC)c1CCCCCCOc1ccc(SC)cc1Cl`, for which the MIC result with Human alphaherpesvirus 2 [1] is “inactive”. For `CCc1nn(C)c(CC)c1CCCCCOc1ccc(OC)cc1Cl`, in the experiment with Human alphaherpesvirus 2 [2], the MIC came out at 3 µg/mL (≈ 8.22 µM). As to `CCc1n[nH]c(CC)c1CCCCCCOc1ccc(OC)cc1`, the MIC result in the experiment with Human alphaherpesvirus 2 [1] was “inactive”.

Consider `CCc1n[nH]c(CC)c1CCCCCCOc1ccc([S+](C)[O-])cc1Cl` (stereo unspecified), for which the MIC in the experiment on Human alphaherpesvirus 2 [2] was 3 µg/mL (≈ 7.56 µM).

`COc1ccc(OCCCCCCc2c(-c3ccccc3)n[nH]c2-c2ccccc2)c(Cl)c1` came in with an MIC against Human alphaherpesvirus 2 [2] of 3 µg/mL (≈ 6.51 µM). On the same count and under the same terms, then `CCc1n[nH]c(CC)c1CCCCCCOc1ccc(Cl)cc1`, with 6 µg/mL (≈ 17.9 µM); and `CCc1n[nH]c(CC)c1CCCCCCOc1ccc(O)cc1Cl`, with 12 µg/mL (≈ 34.2 µM). Still for that read-out and setting: then `CCc1nn(-c2ccccn2)c(CC)c1CCCCCCOc1ccc(OC)cc1Cl`, with 6 µg/mL (≈ 13.6 µM).

Compound `CCn1nc(C)c(CCCCCCOc2ccc(OC)cc2Cl)c1C` showed an MIC in the experiment on Human alphaherpesvirus 2 [2] of 0.7 µg/mL (≈ 1.92 µM). In the experiment listed under Mus musculus [3], the Average survival was over 9 days and the Survival was found to be 30%. Further, in the experiment listed under Mus musculus [4], the Average survival is over 10 days and the Survival is on record as 30%. As for `CCc1nn(CC(F)(F)F)c(CC)c1CCCCCCOc1ccc(OC)cc1Cl`, the MIC result in the experiment on Human alphaherpesvirus 2 [1] is “inactive”. `CCc1n[nH]c(CC)c1CCCCCOc1ccc(OC)cc1Cl`: the MIC with Human alphaherpesvirus 2 [2] stood at 6 µg/mL (≈ 17.1 µM). For the compound `CCCCn1nc(C)c(CCCCCCOc2ccc(OC)cc2Cl)c1C`, in the experiment with Human alphaherpesvirus 2 [2], the MIC is 6 µg/mL (≈ 15.3 µM). On the same count and under the same terms, then `COc1ccc(OCCCCCCc2c(C)n[nH]c2C)c(Cl)c1`, with 3 µg/mL (≈ 8.91 µM). `CCc1nn(C(C)=O)c(CC)c1CCCCCCOc1ccc(OC)cc1Cl`: in the experiment on Human alphaherpesvirus 2 [1], the MIC result was “inactive”.

In the experiment on Human alphaherpesvirus 2 [2], `CCc1nn(C(=O)CCCN2CCOCC2)c(CC)c1CCCCCCOc1ccc(OC)cc1Cl` gave an MIC of 3 µg/mL (≈ 5.77 µM).

Take `CCc1nn(CC(=O)O)c(CC)c1CCCCCCOc1ccc(OC)cc1Cl`: the MIC result with Human alphaherpesvirus 2 [1] is “inactive”. For the compound `CCc1n[nH]c(CC)c1CCCCCCOc1ccccc1`, the MIC entry with Human alphaherpesvirus 2 [1] is “inactive”.
